Assay results gathered from unrelated publications.
Compare with care: the assays were run in different laboratories.
Cell line: SW-620
Effect on: cell growth or viability

SMILES | method | concentration | time | quantity | value
COc1ccc(C(=O)/C=C/c2cccc(Br)c2)cc1S(N)(=O)=O | SRB | 10 µM | – | inhibition | 120%
O=C(/C=C/c1ccc2c(=O)n(CCCl)cnc2c1)NO | SRB | – | 48 h | IC50 | 5.65 µM
CC(=O)Nc1cccc(-n2c(=O)n(C3CC3)c(=O)c3c(Nc4ccc(I)cc4F)n(C)c(=O)c(C)c32)c1 | resazurin | 780 pM | 72 h | viability | 71.7%
CC(C)n1c(/C=C/C(O)CC(O)CC(=O)O)c(-c2ccc(F)cc2)c2ccccc21 (stereo not shown) | SRB | – | 72 h | IC50 | 0.49 µg/mL
Cc1cc(C)n(C(=S)[S][Au][PH](CCCCCC[PH]([Au][S]C(=S)n2nc(C)cc2C)(c2ccccc2)c2ccccc2)(c2ccccc2)c2ccccc2)n1 | – | – | – | GI50 | 1.26 µM
COc1ccc(C(=O)/C=C/c2ccc3ccccc3c2)cc1S(N)(=O)=O | SRB | – | 48 h | GI50 | 1.8 µM
CC(C)C[C@H](NC(=O)[C@H](Cc1ccccc1)NC(=O)c1cnccn1)B(O)O | ATP luminescence | – | – | IC50 | 0.009 µM
COc1cccc(Oc2ccccc2NC(=O)CNC(=O)c2cccc3ccccc23)c1 | SRB | – | 48 h | GI50 | 0.166 µM
CCn1cnc2cc(/C=C/C(=O)NO)ccc2c1=O | SRB | – | 48 h | IC50 | 2.97 µM
CC[C@H](C)C(=O)O[C@H]1CCC=C2C=C[C@H](C)[C@H](CC[C@@H]3C[C@@H](O)CC(=O)O3)[C@H]21 | SRB | – | 72 h | IC50 | 0.48 µg/mL
O=C(/C=C/c1ccc2c(=O)n(Cc3ccc(F)cc3)cnc2c1)NO | SRB | – | 48 h | IC50 | 1.03 µM
COc1ccc(C(=O)/C=C/c2ccccc2Br)cc1S(N)(=O)=O | SRB | – | 48 h | GI50 | 1.8 µM
O=C(/C=C/c1ccc2c(=O)n(CCO)cnc2c1)NO | SRB | – | 48 h | IC50 | 3.68 µM
COc1ccc(C(=O)/C=C/c2ccc3c(c2)OCCO3)cc1S(N)(=O)=O | SRB | 10 µM | – | inhibition | 68%
O=C(/C=C/c1ccc2c(=O)n(Cc3ccccc3F)cnc2c1)NO | SRB | – | 48 h | IC50 | 1.77 µM
COc1ccc(C(=O)/C=C/c2cccc(Cl)c2Cl)cc1S(N)(=O)=O | SRB | – | 48 h | GI50 | 1.6 µM
